Results on 1 molecule are retold here after ChEMBL document CHEMBL5316316, “Designing Synthetic, Sulfated Glycosaminoglycan Mimetics That Are Orally Bioavailable and Exhibiting In Vivo Anticancer Activity” (J Med Chem, 2023).

Calls of active or inactive are those of the source. No cut-off for these calls is given here.

The subject of data set [1] is HT-29. Nature of the data set: Antitumor activity against human HT-29 cells xenografted in NCR nude mouse assessed as decrease in proportion of CSC at 100 mg/kg, po administered 5 times a week for 3 weeks by flow cytometry analysis. A general note: A xenograft is tissue or cells of one species grown in another, often human tumour cells in immunodeficient mice.
Data set [2] in a line: Toxicity in NCR nude mouse xenografted with human HT-29 cells assessed as bleeding at 100 mg/kg, po. The format is organism-based. To be noted: in vivo.
Data set [3] deals with Plasma. Nature of the data set: Anticoagulant activity in human plasma assessed as prolongation of activated partial thromboplastin time by measuring concentration required to double APTT incubated for 4 mins by coagulometer analysis. The format is functional, cell-free. The essentials:
(§1)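 Pooled normal citrated human plasma (90 μL) mixed with 10 μL compound and 100 μL prewarmed ellagic acid APTT reagent, incubated 4 min at 37 °C, then recalcified with 100 μL prewarmed 25 mM CaCl2. Clot time read on a fibrometer (one-stage recalcification). Water blank gave the baseline. Concentration doubling APTT came from a quadratic trend-line fit.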

The test system of data set [4] is HT-29. In words: Antitumor activity against human HT-29 cells xenografted in NCR nude mouse assessed as spheroid formation at 50 mg/kg, ip. It is filed as functional, organism-based. The essentials:
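Bulk HT-29 xenografts in NCr nude mice were FUOX-pretreated, then given 50 mg/kg IP three times/week (8 doses), alone or with FUOX. Collagenase-digested tumor cells were serially cultured as 1°–4° spheroids in stem cell medium with EGF/FGF. Spheroids of 50–150 μm were counted by phase contrast, in at least three replicates.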

Data set [5] deals with HT-29. In words: Antitumor activity against human HT-29 cells xenografted in NCR nude mouse assessed as reduction in tumor growth at 100 mg/kg, po administered 5 times a week for 3 weeks relative to control. The format is functional. Further details: scale not given: the % may be the effect or the level left. A digest of the protocol:
(§2)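 Dual Hi (CD133+/CXCR4+) HT-29 cells, FACS-sorted, injected subcutaneously at 1 × 10^5 into NCr nude mice. Mice were then randomized to vehicle or 100 mg/kg oral gavage 5 times/week for 3 weeks. Tumor volume was measured by caliper three times weekly.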

Data set [6] deals with HT-29. In words: Antitumor activity against human HT-29 cells xenografted in NCR nude mouse assessed as reduction in DCAMKL1 expression level at 50 mg/kg, ip in presence of 5-fluorouracil and oxaliplatin of by Western blot analysis. The format is functional, organism-based. A digest of the protocol:
(§3)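 Bulk HT-29 cells (1 × 10^6) were grown as subcutaneous xenografts in NCr nude mice and given FUOX (25 mg/kg FU + 2 mg/kg OX IP weekly for 3 weeks). Mice were then randomized (n = 4/arm) to 50 mg/kg IP three times/week (8 doses), alone or with FUOX. Tumor lysates (n = 2/group) were Western blotted for DCAMLK1 and BMI-1.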

Data set [7] in a line: Toxicity in NCR nude mouse xenografted with human HT-29 cells assessed as change in body weight at 100 mg/kg, po. It is filed as organism-based. To be noted: in vivo.
Data set [8] deals with HT-29. Nature of the data set: Antitumor activity against human HT-29 cells xenografted in NCR nude mouse assessed as reduction in BMI-1 expression level at 50 mg/kg, ip in presence of 5-fluorouracil and oxaliplatin of by Western blot analysis. It is filed as functional, organism-based. A digest of the protocol: as §3
For data set [9], the system named is Plasma. In words: Anticoagulant activity in pooled human plasma assessed as prolongation of activated partial thromboplastin time incubated for 4 mins by coagulometer analysis. The format is functional, cell-free. A digest of the protocol: as §1
Data set [10] deals with HT-29. In words: Cytotoxicity against human HT-29 cells assessed as reduction in cell viability at 100 uM incubated for 60 to 72 hrs by MTT assay. The format is toxicity, cell-based. To be noted: ht-29, 100 µM, time 60-72 hrs. The essentials: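 HT-29 monolayer cells were seeded at about 2.5 × 10^3 per well in DMEM:F12 with 10% FBS and incubated overnight at 37 °C, 5% CO2. Compound was added for 60–72 h. MTT (5 mg/mL in PBS) was added for 2–3 h, crystals were dissolved in DMSO and absorbance read at 590 nm. Results are percent of vehicle control, at least three replicates.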
Background: Formazan colour is commonly taken as a measure of viable cells.

Data set [11] concerns HT-29. In words: Antitumor activity against human CD133/CXCR4-induced HT-29 cells xenografted in NCR nude mouse assessed as spheroid formation at 100 mg/kg, po administered 5 times a week for 3 weeks by phase contrast microscopic analysis. The format is functional, organism-based. The essentials: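 Xenografts (Dual Hi HT-29, FUOX-pretreated, 100 mg/kg oral 5×/week for 3 weeks) were digested with collagenase IV and filtered at 70 μm. Cells were plated serially as 1°–3° spheroids on low-adhesion plates in stem cell medium with EGF and FGF. Spheroids of 50–150 μm were counted by phase contrast. At least three replicates.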

Data set [12] is described as follows: Toxicity in NCR nude mouse xenografted with human HT-29 cells assessed as change in body weight at 50 mg/kg, ip in presence 5-fluorouracil and oxaliplatin. The format is organism-based. To be noted: in vivo.
The nature of data set [13]: Ex-vivo growth inhibition of mouse intestinal organoids measured for 5 to 7 days in presence of 5-fluorouracil and oxaliplatin by phase contrast microscopic analysis. It is filed as toxicity, Intestine. To be noted: time 5-7 day. The essentials: (§4)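 Intestinal pieces (2–4 cm) were taken from treated xenograft mice and chelated and dissociated into crypts. About 200–500 crypts were embedded in Matrigel under mouse IntestiCult medium at 37 °C, 5% CO2. Organoids were counted by phase contrast after 5–7 days.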

A short description of data set [14]: Ex-vivo growth inhibition of mouse intestinal organoids measured for 5 to 7 days by phase contrast microscopic analysis. To be noted: time 5-7 day. It is filed as toxicity, Intestine. A digest of the protocol: as §4
Data set [15] deals with HT-29. Nature of the data set: Antitumor activity against CD133/CXCR4-induced human HT-29 cells xenografted in NCR nude mouse assessed as reduction in tumor growth at 100 mg/kg, po administered 5 times a week for 3 weeks. The format is functional, organism-based. A digest of the protocol: as §2
Data set [16] can be described thus: Ex-vivo growth inhibition of mouse intestinal organoids at 100 mg/kg, po measured for 5 to 7 days by phase contrast microscopic analysis. The conditions noted are these: in vivo.
A short description of data set [17]: Cytotoxicity against human HT-29 cells assessed as inhibition of spheroid growth. To be noted: HT-29 cell spheroids.

Broadly, the IC50 is the concentration that inhibits the measured activity by half. For `CC(C)CCC[C@@H](C)[C@H]1CC[C@H]2[C@@H]3CC=C4C[C@@H](OCCOc5cc(-c6oc7cc(OS(=O)(=O)[O-])cc(OCCCOc8cc(OS(=O)(=O)[O-])cc9oc(-c%10ccc(OS(=O)(=O)[O-])c(OS(=O)(=O)[O-])c%10)c(OS(=O)(=O)[O-])c(=O)c89)c7c(=O)c6OS(=O)(=O)[O-])ccc5OS(=O)(=O)[O-])CC[C@]4(C)[C@H]3CC[C@]12C.[Na+].[Na+].[Na+].[Na+].[Na+].[Na+].[Na+]`, the result in the data set on HT-29 [1], with Plasma [3], in the data set with HT-29 [4], with HT-29 [6], in the data set with HT-29 [8] and in the data set with HT-29 [11] was Active. In the data set with HT-29 [15], the outcome was Active. Further, the Activity result in data set [2] was “Non-Toxic”; in the data set with HT-29 [5], about 70%; in [7], “Non-Toxic”; in the data set on Plasma [9] it was “Dose-Dependent Effect”; in the data set with HT-29 [10], “Toxic”; in data set [12], “Non-Toxic”. Besides, the Activity entry in data set [13], in data set [14] and in data set [16] was “Non-Toxic” throughout. In addition, the IC50 in data set [17] turned out to be 5.5 µM.
